From ChEMBL document CHEMBL3244376, “Synthesis and biological activity of highly active alpha-aza analogues of luliberin” (1978)
Calls of active or inactive are those of the source. The rule behind the calls is not given here. Where a SMILES comes first, the peptide text is derived from it. [ ]: non-standard residue; d: D form. The star is where a group is joined. pGlu = O=C1CC[C@@H](C(=O)O)N1; X2 = CN(N*)C(N)=O

Key:
Rattus norvegicus [1] = test: Ovulation-inducing activity in androgen-sterilized constant-estrus rat at 0.005 ug, iv; type: functional, organism-based
Summary of the method: (§1)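 Androgen-sterilized constant-estrus rats. Doses are given as μg per rat. The readout is ovulation, scored as the number of animals ovulating out of the number treated at each dose. Groups held 3 to 6 rats.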

Rattus norvegicus [2] = test: Ovulation-inducing activity in androgen-sterilized constant-estrus rat at 0.01 ug, iv; type: functional, organism-based; summary of the method: as §1
Rattus norvegicus [3] = test: Ovulation-inducing activity in iv dosed androgen-sterilized constant-estrus rat relative to luliberin; type: functional
Rattus norvegicus [4] = test: Ovulation-inducing activity in androgen-sterilized constant-estrus rat at 0.062 ug, iv; type: functional, organism-based; summary of the method: as §1
Rattus norvegicus [5] = test: Ovulation-inducing activity in androgen-sterilized constant-estrus rat at 0.031 ug, iv; type: functional, organism-based; summary of the method: as §1
Rattus norvegicus [6] = test: Ovulation-inducing activity in androgen-sterilized constant-estrus rat at 0.10 ug, iv; type: functional, organism-based; summary of the method: as §1
Rattus norvegicus [7] = test: Ovulation-inducing activity in androgen-sterilized constant-estrus rat at 10 ug, iv; type: functional, organism-based; summary of the method: as §1
Rattus norvegicus [8] = test: Ovulation-inducing activity in androgen-sterilized constant-estrus rat at 1.0 ug, iv; type: functional, organism-based; summary of the method: as §1
Rattus norvegicus [9] = test: Ovulation-inducing activity in androgen-sterilized constant-estrus rat at 0.125 ug, iv; type: functional, organism-based; summary of the method: as §1
Rattus norvegicus [10] = test: Ovulation-inducing activity in androgen-sterilized constant-estrus rat at 0.001 ug, iv; type: functional, organism-based; summary of the method: as §1
Rattus norvegicus [11] = test: Ovulation-inducing activity in androgen-sterilized constant-estrus rat at 0.05 ug, iv; type: functional, organism-based; summary of the method: as §1
Rattus norvegicus [12] = test: Ovulation-inducing activity in androgen-sterilized constant-estrus rat at 0.25 ug, iv; type: functional, organism-based; summary of the method: as §1
Rattus norvegicus [13] = test: Ovulation-inducing activity in androgen-sterilized constant-estrus rat at 0.0025 ug, iv; type: functional, organism-based; summary of the method: as §1

With `CC(C)C[C@H](NC(=O)[C@@H](Cc1ccccc1)NC(=O)[C@H](Cc1ccc(O)cc1)NC(=O)[C@H](CO)NC(=O)[C@H](Cc1c[nH]c2ccccc12)NC(=O)[C@H](Cc1cnc[nH]1)NC(=O)[C@@H]1CCC(=O)N1)C(=O)N[C@@H](CCCNC(=N)N)C(=O)N1CCC[C@H]1C(=O)NCC(N)=O` the Activity (Rattus norvegicus [1]) was “inactive” and the Activity (Rattus norvegicus [2]) was “Active”.
For `CC(C)C[C@H](NC(=O)[C@@H](Cc1c[nH]c2ccccc12)NC(=O)[C@H](Cc1ccc(O)cc1)NC(=O)[C@H](CO)NC(=O)[C@H](Cc1c[nH]c2ccccc12)NC(=O)[C@H](Cc1cnc[nH]1)NC(=O)[C@@H]1CCC(=O)N1)C(=O)N[C@@H](CCCNC(=N)N)C(=O)N1CCC[C@H]1C(=O)NNC(N)=O`, the “fold change (FC)” value (Rattus norvegicus [3]) was 5, the Activity (Rattus norvegicus [4]) was “Active” and the Activity (Rattus norvegicus [5]) was “inactive”.
For `CCNC(=O)[C@@H]1CCCN1C(=O)[C@H](CCCNC(=N)N)NC(=O)[C@H](CC(C)C)NC(=O)[C@@H](COC(C)(C)C)NC(=O)[C@H](Cc1ccc(O)cc1)NC(=O)[C@H](CO)NC(=O)[C@H](Cc1c[nH]c2ccccc12)NC(=O)[C@H](Cc1cnc[nH]1)NC(=O)[C@@H]1CCC(=O)N1`, the Activity (Rattus norvegicus [6]) was “Active”.
`CC(C)C[C@H](NC(=O)N(Cc1ccccc1)NC(=O)[C@H](Cc1ccc(O)cc1)NC(=O)[C@H](CO)NC(=O)[C@H](Cc1c[nH]c2ccccc12)NC(=O)[C@H](Cc1cnc[nH]1)NC(=O)[C@@H]1CCC(=O)N1)C(=O)N[C@@H](CCCNC(=N)N)C(=O)N1CCC[C@H]1C(=O)NNC(N)=O` was tested, and the Activity (Rattus norvegicus [7]) was “Active”.
In the case of `CC(C)C[C@@H](C(=O)N[C@@H](CCCNC(=N)N)C(=O)N1CCC[C@H]1C(=O)NNC(N)=O)N(C)C(=O)[C@@H](Cc1ccccc1)NC(=O)[C@H](Cc1ccc(O)cc1)NC(=O)[C@H](CO)NC(=O)[C@H](Cc1c[nH]c2ccccc12)NC(=O)[C@H](Cc1cnc[nH]1)NC(=O)[C@@H]1CCC(=O)N1`, the Activity (Rattus norvegicus [1]) is reported as “inactive” and the Activity (Rattus norvegicus [2]) is reported as “Active”.
With `CCNC(=O)N1CCCN1C(=O)[C@H](CCCNC(=N)N)NC(=O)[C@H](CC(C)C)NC(=O)[C@@H](Cc1ccccc1)NC(=O)[C@H](Cc1ccc(O)cc1)NC(=O)[C@H](CO)NC(=O)[C@H](Cc1c[nH]c2ccccc12)NC(=O)[C@H](Cc1cnc[nH]1)NC(=O)[C@@H]1CCC(=O)N1` the Activity (Rattus norvegicus [8]) was “Active” and the Activity (Rattus norvegicus [9]) was “inactive”.
For `CC(C)C[C@H](NC(=O)[C@@H](CO)NC(=O)[C@H](Cc1ccc(O)cc1)NC(=O)[C@H](CO)NC(=O)[C@H](Cc1c[nH]c2ccccc12)NC(=O)[C@H](Cc1cnc[nH]1)NC(=O)[C@@H]1CCC(=O)N1)C(=O)N[C@@H](CCCNC(=N)N)C(=O)N1CCC[C@H]1C(=O)NNC(N)=O`, the Activity (Rattus norvegicus [10]) was “inactive” and the Activity (Rattus norvegicus [11]) was “Active”.
In the case of `CC(C)C[C@H](NC(=O)CNC(=O)[C@H](Cc1ccc(O)cc1)NC(=O)[C@H](CO)NC(=O)[C@H](Cc1c[nH]c2ccccc12)NC(=O)[C@H](Cc1cnc[nH]1)NC(=O)[C@@H]1CCC(=O)N1)C(=O)N[C@@H](CCCNC(=N)N)C(=O)N1CCC[C@H]1C(=O)NN(C)C(N)=O` ([pGlu]HWSYGLRP-X2), the Activity (Rattus norvegicus [8]) is reported as “Active” and the Activity (Rattus norvegicus [12]) is reported as “inactive”.
With `CC(C)C[C@H](NC(=O)[C@@H](Cc1ccccc1)NC(=O)[C@H](Cc1ccc(O)cc1)NC(=O)[C@H](CO)NC(=O)[C@H](Cc1c[nH]c2ccccc12)NC(=O)[C@H](Cc1cnc[nH]1)NC(=O)[C@@H]1CCC(=O)N1)C(=O)N[C@@H](CCCNC(=N)N)C(=O)N1CCC[C@H]1C(=O)NNC(N)=O` the “fold change (FC)” value (Rattus norvegicus [3]) was 5, the Activity (Rattus norvegicus [1]) was “Active” and the Activity (Rattus norvegicus [13]) was “inactive”.
`CC(C)C[C@@H](C(=O)N[C@@H](CCCNC(=N)N)C(=O)N1CCC[C@H]1C(=O)NNC(N)=O)N(C)C(=O)[C@@H](Cc1ccccc1)NC(=O)[C@H](Cc1ccc(OC(C)(C)C)cc1)NC(=O)[C@H](CO)NC(=O)[C@H](Cc1c[nH]c2ccccc12)NC(=O)[C@H](Cc1cnc[nH]1)NC(=O)[C@@H]1CCC(=O)N1` was tested, and the “fold change (FC)” value (Rattus norvegicus [3]) was 5 and the Activity (Rattus norvegicus [6]) was “Active”.
